# From PubChem
# Only some compounds are listed: those with a hit (about 1% of all), similar ones and a draw of the others.
# T cell HTS: modulates CD8 T cell binding to vesicles | 2C CD8+ T cell-vesicle binding, flow cytometry; active compounds read low | response (vesicle binding), % at 7 µM | 330,000 tested, 0.068% active | AID 2052;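 active means response, share of CD8 T cells binding vesicles, and their 90th percentile fluorescence all below set limits, cut at about 80% in these data, passing the limit was not always enough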;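 further: values below 100% mean blocked vesicle binding to the CD8+ T cells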
#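 Read-out – percent CD8+ FL2 mean versus row control · System – murine 2C transgenic CD8+ T lymphocytes · Times – 1.5 h cell–vesicle binding at 37 °C, then 20 min icy labelling · Control set – naked vesicles low, QL9 vesicles with vehicle high · Detection – cytometric PE anti-B7-1 and Alexa647 anti-CD8 signals after 1% paraformaldehyde fixation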
# XBP1 UPR activ: adaptive UPR (XBP1) activation; CHO-XBP1 luciferase reporter, IRE1-XBP1 UPR activation, luminescence; percent of tunicamycin response, DMSO as zero; activation, % at 20 µM; 330,000 tested, 0.33% active; AID 463104;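 active means versus positive control, 20 µM dose yields 30% or more activation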;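 further: 100% = tunicamycin at 10 µg/mL and 0% = DMSO only wells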
#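 Material: CHO cell line with stable XBP1 luciferase reporter; buffer or medium: F12 medium containing 10% fetal bovine serum; compound: single point, 20 µM final compound, 1% DMSO; incubation: 6 h treatment, 37 °C; measured by: glow luminescence from Steady-Glo reagent; evaluation: activation, % of tunicamycin; control set: tunicamycin high, DMSO low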
# B2AR ag: activates human beta-2 adrenergic receptor causing internalization; 340,000 tested, 0.43% active; Am2.2-beta2AR cells, FAP receptor internalization, flow cytometry; response, % (test concentration not listed);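 active means response above a set limit, near 3 SD of response in nonfluorescent compounds, cut at about 42% in these data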
# Target sequence (P07550 whole entry, looked up): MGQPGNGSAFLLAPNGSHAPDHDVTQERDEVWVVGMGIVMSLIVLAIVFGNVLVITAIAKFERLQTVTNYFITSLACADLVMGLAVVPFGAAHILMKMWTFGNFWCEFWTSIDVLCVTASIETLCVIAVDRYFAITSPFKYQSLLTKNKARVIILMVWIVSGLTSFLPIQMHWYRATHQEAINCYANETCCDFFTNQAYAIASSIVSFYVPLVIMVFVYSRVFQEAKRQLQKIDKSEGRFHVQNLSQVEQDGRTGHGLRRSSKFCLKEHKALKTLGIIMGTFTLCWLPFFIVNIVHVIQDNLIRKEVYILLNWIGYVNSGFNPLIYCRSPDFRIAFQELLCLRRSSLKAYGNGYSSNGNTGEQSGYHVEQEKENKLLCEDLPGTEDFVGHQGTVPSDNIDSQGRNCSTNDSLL
# CHOP UPR activ: activators of apoptotic arm of unfolded protein response (CHOP); CHO-CHOP luciferase reporter, UPR activation, luminescence; percent of tunicamycin response over DMSO baseline; activation, % at 10 µM; 330,000 tested, 0.34% active; AID 449763;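 active means at 10 µM dose, activation of 40% or more, normalized to positive control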;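 further: 100% = tunicamycin at 10 µg/mL and 0% = DMSO alone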
#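 Test system: CHO-CHOP cells, stable luciferase reporter of PERK-eIF2a-CHOP signalling | Quantity: 500 CHO-CHOP cells per well | Buffer or medium: F12 plus 10% serum | Compound dosing: 10 µM single point, 0.5% DMSO | Schedule: 6 h compound treatment, 37 °C | Signal: Luciferase luminescence | Control set: Tunicamycin high control, DMSO low control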
# Beta2AR ag CP1: agonists of human beta-2 adrenergic receptor | Am2.2-beta2AR cells, FAP surface receptor, flow cytometry; active compounds read low | shares compounds with B2AR ag | AID 540358 | 1,100 tested, 25% active | percent response (surface receptor), % at 10 µM;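 active means surface receptor percent response at or below 58%, roughly 3 SD from nonfluorescent compounds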
# B2AR FAP counter: flagged in Am2.2 fluorescence counterscreen for beta-2AR agonists | shares compounds with B2AR ag | Am2.2 cells, FAP fluorogen flow cytometry; active compounds read low | calls only at 10 µM | 1,100 tested, under 10 active;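 active means percent response below a set limit in fluorescence channel 1 and below 50% in channel 8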
# Starred values were filed as active, the others as inactive; i = inactive; . = no result shown; ! = a repeat was not active.
SMILES,T cell HTS,XBP1 UPR activ,B2AR ag,CHOP UPR activ,Beta2AR ag CP1,B2AR FAP counter
O=C(CN1C(=O)CCC1=O)Nc1nc(-c2nc3ccccc3s2)cs1,666,-4,103*,3,9.2*,i
CCOC(=O)c1[nH]c(=S)n(Cc2ccccc2)c1C(=O)OCC,.,.,43*,.,122,i
COc1cc(/C=C2\SC(=Nc3ccccc3)N(CCc3c[nH]c4ccccc34)C2=O)ccc1OC(C)C(=O)O (stereo unspecified),114,-1,19,-2,.,.
COc1ccc(C(=O)NCCn2ccc3ccccc32)cc1OC,316,3,45*,3,97,i
COc1ccc(C2C(C(=O)N3CCN(c4ccccn4)CC3)CC(=O)N2c2ccc(OC)cc2)cc1 (stereo unspecified),237,-1,-6,0,.,.
Cc1cccc(C)c1NC(=O)CSc1nc(COc2ccccc2)nc2ccccc12,250,2,-16,0,.,.
COc1ccccc1/C=C/c1onc(C)c1S(=O)(=O)N1CCC(C(=O)NC(C)C)CC1,602,1,44*,1,97,i
CCN1CCN(c2ccc(S(=O)(=O)N3CCCCC3)cc2NC(=O)c2cc3ccccc3o2)CC1,452,0,48*,1,115,i
Cc1ccc(O)c(NC(=O)c2cccc(NC(=O)c3ccco3)c2)c1,353,2,85*,1,19*,i
COCCOC(=O)C1=C(C)N(Cc2ccccc2)C(=O)NC1c1cccc(OC)c1OC (stereo unspecified),183,-1,-1,-2,.,.
COc1ccc(-n2nc3c(N4CCC(C(=O)NCc5ccco5)CC4)nnc(C)c3c2C)cc1,459,-5,7,-2,98,i
O=C(Nc1ccc(NC(=O)c2ccccc2F)cc1)c1cccs1,337,8,0,3,113,i
CC(=O)c1oc2ccccc2c1NC(=O)CCCN1C(=O)c2ccccc2C1=O,256,-2,68*,-2,101,i
CCN(c1ccc2c(c1)OCO2)S(=O)(=O)c1cc(Br)cc2c1N(C(C)=O)CC2,233,-2,80*,-1,47*,i
CCOc1ncccc1C(=O)Nc1ccc(-c2ccc3nnc(C)n3n2)cc1,506,-1,44*,1,107,i
COCCNC(=O)c1cc(-c2ccccn2)nc2ccc(S(=O)(=O)N3CCC(C)CC3)cc12,371,-1,0,2,.,.
COc1cc(CNCCO)cc(Cl)c1OCc1ccccc1Cl,449,8,48*,-1,99,i
CCCCc1ccc(NC(=O)CSc2nc(=O)n(CCN(CC)CC)c3c2CCCC3)cc1,310,1,43*,2,103,i
O=C(Cc1ccccc1)NC1(Cc2ccc(O)cc2)CCCCC1,498,-5,57*,-1,47*,i
COCCn1c(SCc2nnc(-c3ccccc3)o2)nc2sc3c(c2c1=O)CCC3,.,.,121*,.,130,i
CSc1ccc(S(=O)(=O)N2CCC(C(=O)Nc3cccnc3)CC2)cc1,215,-3,6,3,.,.
O=C(NCCCn1ccnc1)c1ccc(Cl)c(Cl)c1,179,-4,-1,8,.,.
O=C(Nc1ccc(F)cc1)c1cccc(N2C(=O)c3ccccc3C2=O)c1,169,-3,-10,-2,100,i
Cc1c(CN2CCC(CO)(Cc3cccc(C(F)(F)F)c3)CC2)c2ccccc2n1C,199,3,46*,0,97,i
Cc1ccc(S(=O)(=O)N2CCCC2C(=O)NCCc2nc3ccccc3[nH]2)cc1 (stereo unspecified),554,1,50*,1,117,i
SMILES,T cell HTS,XBP1 UPR activ,B2AR ag,CHOP UPR activ,Beta2AR ag CP1,B2AR FAP counter
COc1ccc(S(=O)(=O)CCc2nnc(NC(C)=O)s2)cc1,158,0,0,2,.,.
CS(=O)(=O)c1ccc(Sc2nc3ccccc3s2)c([N+](=O)[O-])c1,162,-2,2,2,.,.
CCC1CCCCN1C(=O)CSc1nc2ccsc2c(=O)n1Cc1ccccc1 (stereo unspecified),270,1,-10,0,.,.
Cc1nnc2ccc(-c3ccc(NC(=O)c4cccnc4Cl)cc3)nn12,395,-1,-3,-1,.,.
COc1ccc(C2=Nc3ccc(Br)cc3C(c3ccccc3)N2CC(=O)NN)cc1 (stereo unspecified),221,-1,3,0,.,.
O=C(NNS(=O)(=O)c1ccccc1[N+](=O)[O-])c1ccccc1[N+](=O)[O-],302,2,-6,0,.,.
Cc1ccc(OCC(=O)NC(C)c2ccc(Cl)c(Cl)c2)c([N+](=O)[O-])n1 (stereo unspecified),290,3,-20,0,.,.
CC1Cc2ccccc2N1C(=O)C(C)n1cc(C(F)(F)F)cc(Cl)c1=O (stereo unspecified),228,-1,-7,0,.,.
Cc1cccc(CS(=O)(=O)c2ncc(Cl)c(C(=O)Nc3c(C)cccc3C)n2)c1,217,-2,30,26,.,.
COc1ccc(C2/C=C\CN(Cc3ccc(N(C)C)cc3)CC(=O)N2Cc2ccc(F)cc2)cc1 (stereo unspecified),383,0,97*,0,27*,i
Clc1cccc(-c2nnc(SCc3nc4ccccc4[nH]3)n2Cc2ccco2)c1,i,-1,55*,0,56*,i
COC(=O)c1ccccc1NC(=O)COc1ccc(S(=O)(=O)N2CCCC2)cc1C,91,-2,5,-1,99,i
COCc1cc(C)n(CC(=O)NCc2ccccc2)c(=O)c1C#N,374,-1,4,-1,.,.
NC(=O)CC(NC(=O)c1ccccc1)c1ccc(N2CCCCCCC2)c([N+](=O)[O-])c1 (stereo unspecified),722,-1,-15,0,.,.
O=C1NC(Cc2ccc(O)cc2)c2nc3ccccc3c(=O)n2-c2ccccc21 (stereo unspecified),.,2,.,2,.,.
CCOC(=O)C1C(c2ccc(C)o2)NC(=O)NC1(O)C(F)(F)F (stereo unspecified),84,0,3,1,.,.
Nn1c(SCc2cn3ccccc3n2)nnc1-c1ccncc1,306,0,45*,-1,105,i
CCOC(=O)c1ccc(N2C(=O)c3n[nH]c(-c4ccco4)c3C2c2cccc([N+](=O)[O-])c2)cc1 (stereo unspecified),373,1,85*,2,23*,i
COc1cc(NC(C)=O)ccc1-c1cc2ccccc2oc1=O,85,0,4,2,.,.
CC(OC(=O)Cc1n[nH]c(=O)c2ccccc12)C(=O)Nc1ccc(S(N)(=O)=O)cc1 (stereo unspecified),.,1,-2,2,.,.
CCn1nc(NS(=O)(=O)c2ccc([N+](=O)[O-])cc2)c2cc3ccccc3nc21,569,-4,64*,0,118,i
